According to ChEMBL document CHEMBL4033712, “Synthesis and biological evaluation of new C-12(α/β)-(N-) sulfamoyl-phenylamino-14-deoxy-andrographolide derivatives as potent anti-cancer agents” (Bioorg Med Chem Lett, 2017):

Tests used:
Format in all cases: functional
MDA-MB-231 = experiment: Growth inhibition of human MDA-MB-231 cells incubated for 48 hrs by sulforhodamine B assay; conditions: MDA-MB-231, 48 h
Summary of the method: (§1)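 NCI-60 five-dose screen at 0.01, 0.1, 1, 10 and 100 µM, 48 h incubation, sulforhodamine B end point. GI50 (50% decrease in net growth), TGI (total growth inhibition) and LC50 (net 50% loss of initial cells) taken from log concentration versus % growth inhibition curves.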

LOX IMVI = experiment: Growth inhibition of human LOXIMVI cells incubated for 48 hrs by sulforhodamine B assay; summary of the method: as §1
ACHN = experiment: Growth inhibition of human ACHN cells incubated for 48 hrs by sulforhodamine B assay; summary of the method: as §1
TK-10 = experiment: Growth inhibition of human TK10 cells incubated for 48 hrs by sulforhodamine B assay; conditions: TK-10, 48 h
Summary of the method: (§2)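 NCI 60 human tumour cell line panel, five-dose study at 0.01, 0.1, 1, 10 and 100 µM, 48 h incubation. Sulforhodamine B protein-binding dye end point. GI50 (50% decrease in net cell growth), TGI (total growth inhibition) and LC50 (net 50% loss of initial cells) read from log concentration versus % growth inhibition curves.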

SK-MEL-2 = experiment: Growth inhibition of human SK-MEL-2 cells incubated for 48 hrs by sulforhodamine B assay; conditions: SK-MEL-2, 48 h; summary of the method: as §2
OVCAR-5 = experiment: Growth inhibition of human OVCAR5 cells incubated for 48 hrs by sulforhodamine B assay; conditions: OVCAR-5, 48 h; summary of the method: as §1
SNB-19 = experiment: Growth inhibition of human SNB19 cells incubated for 48 hrs by sulforhodamine B assay; conditions: SNB-19, 48 h; summary of the method: as §2
786-0 = experiment: Growth inhibition of human 786-0 cells incubated for 48 hrs by sulforhodamine B assay; conditions: 786-0, 48 h; summary of the method: as §1
MDA-MB-468 = experiment: Growth inhibition of human MDA-MB-468 cells incubated for 48 hrs by sulforhodamine B assay; conditions: MDA-MB-468, 48 h; summary of the method: as §1
DU-145 = experiment: Growth inhibition of human DU145 cells incubated for 48 hrs by sulforhodamine B assay; conditions: DU-145, 48 h; summary of the method: as §1
NCI/ADR-RES = experiment: Growth inhibition of human NCI/ADR-RES cells incubated for 48 hrs by sulforhodamine B assay; summary of the method: as §1
SW-620 = experiment: Growth inhibition of human SW620 cells incubated for 48 hrs by sulforhodamine B assay; conditions: SW-620, 48 h; summary of the method: as §2
K562 = experiment: Growth inhibition of human K562 cells incubated for 48 hrs by sulforhodamine B assay; conditions: K562, 48 h; summary of the method: as §1
A498 = experiment: Growth inhibition of human A498 cells incubated for 48 hrs by sulforhodamine B assay; conditions: A498, 48 h; summary of the method: as §1
SK-MEL-28 = experiment: Growth inhibition of human SK-MEL-28 cells incubated for 48 hrs by sulforhodamine B assay; conditions: SK-MEL-28, 48 h; summary of the method: as §2
COLO 205 = experiment: Growth inhibition of human COLO205 cells incubated for 48 hrs by sulforhodamine B assay; conditions: COLO 205, 48 h; summary of the method: as §1
A549 = experiment: Growth inhibition of human A549/ATCC cells incubated for 48 hrs by sulforhodamine B assay; conditions: A549, 48 h; summary of the method: as §1
CCRF-CEM = experiment: Growth inhibition of human CCRF-CEM cells incubated for 48 hrs by sulforhodamine B assay; summary of the method: as §1
SN12C = experiment: Growth inhibition of human SN12C cells incubated for 48 hrs by sulforhodamine B assay; summary of the method: as §2
KM12 = experiment: Growth inhibition of human KM12 cells incubated for 48 hrs by sulforhodamine B assay; conditions: KM12, 48 h; summary of the method: as §1
HT-29 = experiment: Growth inhibition of human HT-29 cells incubated for 48 hrs by sulforhodamine B assay; conditions: HT-29, 48 h; summary of the method: as §1
IGROV-1 = experiment: Growth inhibition of human IGROV1 cells incubated for 48 hrs by sulforhodamine B assay; conditions: IGROV-1, 48 h; summary of the method: as §1
HCC 2998 = experiment: Growth inhibition of human HCC2998 cells incubated for 48 hrs by sulforhodamine B assay; conditions: HCC 2998, 48 h; summary of the method: as §1
HCT-116 = experiment: Growth inhibition of human HCT116 cells incubated for 48 hrs by sulforhodamine B assay; conditions: HCT-116, 48 h; summary of the method: as §1
SF-539 = experiment: Growth inhibition of human SF539 cells incubated for 48 hrs by sulforhodamine B assay; conditions: SF-539, 48 h; summary of the method: as §2
HL-60(TB) = experiment: Growth inhibition of human HL-60(TB) cells incubated for 48 hrs by sulforhodamine B assay; conditions: HL-60, 48 h
Summary of the method: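 NCI-60 five-dose screen at 0.01, 0.1, 1, 10 and 100 µM for 48 h, sulforhodamine B read-out. GI50 taken from log concentration versus % growth inhibition curves as the concentration giving 50% decrease in net cell growth.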

SF-268 = experiment: Growth inhibition of human SF268 cells incubated for 48 hrs by sulforhodamine B assay; conditions: SF-268, 48 h; summary of the method: as §2
NCI-H322M = experiment: Growth inhibition of human NCI-H322M cells incubated for 48 hrs by sulforhodamine B assay; summary of the method: as §1
[1] = read-out: LC50 (the source's name)

Compound: C=C1CC[C@@H]2[C@](C)(COC(C)=O)[C@H](OC(C)=O)CC[C@@]2(C)[C@H]1CC(Nc1ccc(S(=O)(=O)Nc2ccc(Cl)nn2)cc1)C1=CCOC1=O (stereo partly drawn)
- GI50 (MDA-MB-231): 1.9 µM
- LC50 (concentration giving net 50% loss of initial cells) (MDA-MB-231): 8.27 µM
- TGI (MDA-MB-231): 3.96 µM
- GI50 (LOX IMVI): 0.29 µM
- TGI (LOX IMVI): 1.19 µM
- CC50 (LOX IMVI; [1]): 4.17 µM
- GI50 (ACHN): 1.68 µM
- TGI (ACHN): 3.32 µM
- CC50 (ACHN; [1]): 6.57 µM
- GI50 (TK-10): 2.13 µM
- TGI (TK-10): 4.19 µM
- CC50 (TK-10; [1]): 8.25 µM
- GI50 (SK-MEL-2): 1.77 µM
- TGI (SK-MEL-2): 3.99 µM
- CC50 (SK-MEL-2; [1]): 8.97 µM
- GI50 (OVCAR-5): 2.01 µM
- LC50 (concentration causing net 50% loss of initial cells) (OVCAR-5): 8.63 µM
- TGI (OVCAR-5): 4.16 µM
- GI50 (SNB-19): 1.91 µM
- TGI (SNB-19): 3.91 µM
- CC50 (SNB-19; [1]): 8 µM
- GI50 (786-0): 1.69 µM
- LC50 (concentration giving net 50% loss of initial cells) (786-0): 5.83 µM
- TGI (786-0): 3.14 µM
- GI50 (MDA-MB-468): 1.32 µM
- TGI (MDA-MB-468): 3.37 µM
- CC50 (MDA-MB-468; [1]): 8.62 µM
- GI50 (DU-145): 1.7 µM
- TGI (DU-145): 3.45 µM
- CC50 (DU-145; [1]): 7.02 µM
- GI50 (NCI/ADR-RES): 1.87 µM
- LC50 (concentration giving net 50% loss of initial cells) (NCI/ADR-RES): > 100 µM
- TGI (NCI/ADR-RES): 6.2 µM
- GI50 (SW-620): 1.07 µM
- TGI (SW-620): 2.8 µM
- CC50 (SW-620; [1]): 7.34 µM
- GI50 (K562): 0.52 µM
- TGI (K562): 5.19 µM
- CC50 (K562; [1]): > 100 µM
- GI50 (A498): 1.4 µM
- LC50 (concentration giving net 50% loss of initial cells) (A498): 15.6 µM
- TGI (A498): 4.26 µM
- GI50 (SK-MEL-28): 1.68 µM
- LC50 (50% net cell kill) (SK-MEL-28): 7.13 µM
- TGI (SK-MEL-28): 3.46 µM
- GI50 (COLO 205): 1.46 µM
- TGI (COLO 205): 3.16 µM
- CC50 (COLO 205; [1]): 6.86 µM
- GI50 (A549): 2.96 µM
- TGI (A549): 10.7 µM
- CC50 (A549; [1]): 40.9 µM
- GI50 (CCRF-CEM): 0.46 µM
- TGI (CCRF-CEM): 2.6 µM
- CC50 (CCRF-CEM; [1]): > 100 µM
- GI50 (SN12C): 1.25 µM
- TGI (SN12C): 3.66 µM
- CC50 (SN12C; [1]): 12.7 µM
- GI50 (KM12): 1.7 µM
- TGI (KM12): 3.49 µM
- CC50 (KM12; [1]): 7.16 µM
- GI50 (HT-29): 1.18 µM
- TGI (HT-29): 2.68 µM
- GI50 (IGROV-1): 2.08 µM
- TGI (IGROV-1): 5 µM
- CC50 (IGROV-1; [1]): 18.3 µM
- GI50 (HCC 2998): 1.84 µM
- TGI (HCC 2998): 3.86 µM
- CC50 (HCC 2998; [1]): 8.08 µM
- GI50 (HCT-116): 1.08 µM
- TGI (HCT-116): 2.32 µM
- CC50 (HCT-116; [1]): 4.96 µM
- GI50 (SF-539): 1.23 µM
- TGI (SF-539): 2.63 µM
- CC50 (SF-539; [1]): 5.62 µM
- GI50 (HL-60(TB)): 1.32 µM
- TGI (HL-60(TB)): 4.44 µM
- CC50 (HL-60(TB); [1]): > 100 µM
- GI50 (SF-268): 1.8 µM
- TGI (SF-268): 3.67 µM
- CC50 (SF-268; [1]): 7.51 µM
- GI50 (NCI-H322M): 2.97 µM
- TGI (NCI-H322M): 11.6 µM
- CC50 (NCI-H322M; [1]): 36.1 µM
